Assay outcomes from PubChem BioAssay.
Only some compounds are listed: those with a hit (about 2.3% of all), similar ones and a draw of the others.
OXTR potentiate: human OXTR potentiators, primary screen, fluorescence, CHO-OTR cells, Fluo-8 calcium; Oxytocin receptor (Homo sapiens), P30559; Fluo-8 calcium fluorescence, potentiator mode; 0% = oxytocin EC15, 100% = EC100; activation, % at 3 µM; 320,000 tested, 0.061% active; AID 2445, 2010;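 active = activation above that plate's cutoff, the mean activation of tested compounds plus 3 SD, cut at about 6.6% in these data, passing the limit was not always enough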
Target sequence (P30559 whole entry, looked up): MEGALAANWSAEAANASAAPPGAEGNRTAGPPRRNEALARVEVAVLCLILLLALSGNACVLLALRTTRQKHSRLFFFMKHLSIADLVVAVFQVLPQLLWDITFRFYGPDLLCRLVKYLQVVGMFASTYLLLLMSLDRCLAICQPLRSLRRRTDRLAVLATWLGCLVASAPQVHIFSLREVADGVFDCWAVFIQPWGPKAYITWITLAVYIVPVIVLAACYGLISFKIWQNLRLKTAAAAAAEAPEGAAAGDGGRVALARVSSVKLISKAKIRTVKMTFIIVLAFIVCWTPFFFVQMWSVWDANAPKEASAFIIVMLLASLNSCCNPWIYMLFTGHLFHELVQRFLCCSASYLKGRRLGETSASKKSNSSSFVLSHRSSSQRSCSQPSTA
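Assay system: CHO cell line stably expressing human OTR | Also added: Oxytocin at about EC15, sub-maximal agonist stimulus | Times: Compound 6 min at room temperature before oxytocin, 100 s read | Measured by: Fluo-8 intracellular calcium fluorescence, ex 470-495, em 515-575 nm | Controls: EC15 oxytocin alone as 0%, 75 nM oxytocin as 100%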
TAAR1 agonist: human TAAR1 agonists, primary screen, Fluo-8 calcium fluorescence, CHO RD-HGA16 cells; vehicle wells 0%, saturating PEA agonist 100%; Trace amine-associated receptor 1 (Homo sapiens), Q96RJ0; activation, % at 3 µM; AID 624467, 2012; 360,000 tested, 0.99% active;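 active = activation above the mean activation of all test compounds in the run plus 3 SD, cut at about 38% in these data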
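Repeats: no replicates (n 1) | Material: CHO-derived RD-HGA16 cells with stable Gα16 and human TAAR1 | Technique: Kinetic Fluo-8 calcium fluorescence | Schedule: 17-24 h seeding, 75 min 37 °C dye, 30 min RT | Evaluation: % activation from peak over basal fluorescence ratio, DMSO-to-PEA scaled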
TAAR1 antag: human TAAR1 antagonists, primary screen, Fluo-8 calcium fluorescence, CHO RD-HGA16 cells | Trace amine-associated receptor 1 (Homo sapiens), Q96RJ0 | antagonist | inhibition, % at 3 µM | 360,000 tested, 1.5% active;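 active = inhibition above a per-plate cutoff, the mean inhibition of test compounds on that plate plus 3 SD, cut at about 49% in these data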
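Test system: hTAAR1-expressing CHO RD-HGA16 cells, Gα16-coupled; Probe or stimulus: EC80 β-phenethylamine stimulus; Compound dosing: single nominal final test compound concentration of 3 µM; Timing: 140 s kinetic read after compound, 140 s after agonist; Signal: Fluo-8 calcium-sensitive fluorescence; Measure: % inhibition of agonist calcium response; Controls: DMSO and EC80 PEA controls.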
V1aR counter: agonists of human V1a receptor, primary screen, counter-screen for OXTR agonist project, fluorescence, CHO-V1R cells; Vasopressin V1a receptor (Homo sapiens), P37288; Fluo-8 calcium fluorescence, agonist mode; 0% DMSO, 100% 3 nM vasopressin; activation, % at 3 µM; 320,000 tested, 0.25% active; AID 2797, 2010;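 active = activation above the mean activation of all tested compounds plus 3 SD, per screening run, cut at about 20% in these data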;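 note: signal is peak over basal fluorescence ratio across a 100 second FLIPR read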
Target sequence (P37288 whole entry, looked up): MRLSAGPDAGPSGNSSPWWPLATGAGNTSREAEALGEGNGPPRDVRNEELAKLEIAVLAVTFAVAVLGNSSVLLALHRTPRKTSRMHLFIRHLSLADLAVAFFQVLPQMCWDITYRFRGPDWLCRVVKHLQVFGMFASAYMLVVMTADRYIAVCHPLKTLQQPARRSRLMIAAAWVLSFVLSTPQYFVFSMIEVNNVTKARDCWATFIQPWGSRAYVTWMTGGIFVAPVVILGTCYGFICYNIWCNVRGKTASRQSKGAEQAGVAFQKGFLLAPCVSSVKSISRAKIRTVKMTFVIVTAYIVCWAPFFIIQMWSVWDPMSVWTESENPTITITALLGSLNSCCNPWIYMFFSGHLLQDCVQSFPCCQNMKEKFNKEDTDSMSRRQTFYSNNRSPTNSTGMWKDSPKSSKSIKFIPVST
OXTR ag: human OXTR agonists, primary screen, fluorescence, CHO-OTR cells, Fluo-8 calcium | activation, % at 3 µM | Oxytocin receptor (Homo sapiens), P30559 | 320,000 tested, 0.32% active | Fluo-8 calcium fluorescence; normalized: DMSO 0%, oxytocin 100%;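 active = activation above the mean of all tested compounds plus 3 SD, cutoff set per screening run, cut at about 20% in these data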;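 note: peak over basal fluorescence ratio from a 100 s FLIPR kinetic read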
TAAR1 ag confirm: human TAAR1 agonists, retest of hits, confirmation, Fluo-8 calcium fluorescence, CHO RD-HGA16 cells | shares compounds with TAAR1 agonist | scaled: DMSO 0%, maximal phenethylamine 100% | activation, % at 3 µM | 2,400 tested, 82% active | AID 651783, 2012;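 active = activation above a cutoff set at the run's mean compound activation plus 3 SD, cut at about 39% in these data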
Ga16 nonsel ag: nonselective calcium mobilization agonists, CHO-Ga16 cells, counter-screen for hTAAR1 agonist project, cell-based, fluorescence, CHO-Ga16 parental line; shares compounds with TAAR1 agonist; Fluo-8 calcium fluorescence; normalized to maximal ATP response, DMSO zero; 2,400 tested, 50% active; activation, % at 3 µM;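 active = activation above the run cutoff, the mean activation over all tested wells plus 3 SD, cut at about 12% in these data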
TAAR1 desensitize: TAAR1 desensitization by agonist hits, confirmation, counter-screen for TAAR1 agonist project, cell-based, fluorescence, tachyphylaxis | 2,400 tested, 46% active | CHO RD-HGA16 hTAAR1, Fluo-8 calcium, beta-PEA response inhibition | inhibition, % at 3 µM | shares compounds with TAAR1 agonist;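 active = inhibition above the run cutoff, the mean inhibition of all test compounds plus 3 SD, cut at about 49% in these data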;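 note: beta-PEA stimulus applied at its EC80; loss of beta-PEA calcium signal after compound pretreatment read as receptor desensitization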
Ga16 nonsel ant: inhibition of ATP-evoked calcium response in CHO-Ga16 cells, counter-screen for TAAR1 agonist project, cell-based, fluorescence; 2,400 tested, 39% active; shares compounds with TAAR1 agonist; inhibition, % at 3 µM; CHO-Ga16 ATP-induced calcium, Fluo-8 fluorescence;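 active = inhibition above the plate's mean compound inhibition plus 3 SD, computed per plate, cut at about 22% in these data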
Large screens that a line does not name were inactive (follow-up assays come after a bar, where shown); ! = not confirmed by another sample.

O=C(CC1CCCC1)N[C@@H](Cc1cccnc1)C(=O)N1CCC[C@H]1C(=O)NCCc1ccccc1Cl	TAAR1 agonist 70, TAAR1 antag 78 (no result: OXTR potentiate, V1aR counter, OXTR ag) | TAAR1 ag confirm 87 | Ga16 nonsel ag 13 | TAAR1 desensitize 90 | Ga16 nonsel ant inactive
CCOc1ccc(NC(=O)CN2C(=O)c3cccc4cccc2c34)cc1	none (no result: OXTR potentiate, V1aR counter, OXTR ag)
Cc1cccc(OCC(=O)Nc2ccc(C(=O)Nc3ccccc3C(=O)O)cc2)c1C	none
COc1ccccc1OCCNC(=O)c1ccc2c(c1)OCCO2	none
CC(C)CN1CC(C)C(=O)N(c2ccccc2)C1=O (configuration not stated)	TAAR1 agonist 63 (no result: OXTR potentiate, V1aR counter, OXTR ag) | TAAR1 ag confirm inactive | Ga16 nonsel ag inactive | TAAR1 desensitize inactive | Ga16 nonsel ant inactive
Cc1ccc(NC2=NCC(=O)N2CCc2ccccc2)cc1C	TAAR1 agonist 47 | TAAR1 ag confirm 59 | Ga16 nonsel ag inactive | TAAR1 desensitize inactive | Ga16 nonsel ant inactive
CC(C)(C)C(=O)N1CCN(c2ccc([N+](=O)[O-])cc2Cl)CC1	none
COc1ccc(OC)c(CCNC(=O)CCn2nc(C)c3c(C)n(-c4ccccc4)nc3c2=O)c1	none
CCOC1=C2CN(S(=O)(=O)c3ccccc3)[C@@H](c3ccccc3)C[C@H]2[C@H]2C(=O)N(c3ccccc3)C(=O)[C@H]2C1	none (no result: OXTR potentiate, V1aR counter, OXTR ag)
CCOc1ccc(NC(=O)Cn2nnc(-c3ccccc3F)n2)cc1	TAAR1 agonist 75 | TAAR1 ag confirm inactive | Ga16 nonsel ag inactive | TAAR1 desensitize inactive | Ga16 nonsel ant inactive
CSc1ncnc2c1ncn2CCCNCCCc1ccccc1	none (no result: OXTR potentiate, V1aR counter, OXTR ag)
O=C(NCc1cccs1)c1ccc2sc([C@H]3C[C@H](O)[C@@H](CO)O3)nc2c1	none (no result: OXTR potentiate, V1aR counter, OXTR ag)
CC(C)C[C@H]1CN([C@@H](Cc2ccccc2)CN2CCC[C@H]2CN2C(=O)C(=O)NC[C@@H]2Cc2ccccc2)C(=O)C(=O)N1CC1CCCCCC1	none (no result: OXTR potentiate, V1aR counter, OXTR ag)
COC(=O)C1=C(C)N(Cc2ccc(C(F)(F)F)cc2)C(=NCc2ccc(OC)cc2)NC1c1ccccc1 (configuration not stated)	none (no result: OXTR potentiate, V1aR counter, OXTR ag)
COc1ccc(C(=O)O)cc1NC(=S)NC(=O)/C=C/c1ccc(C(C)C)cc1	none
COC(=O)C1=C(C)N(Cc2ccccc2C(F)(F)F)C(=NCc2ccccc2)NC1c1ccc(F)cc1 (configuration not stated)	none (no result: OXTR potentiate, V1aR counter, OXTR ag)
c1ccc2c(Cn3ccnc3)c[nH]c2c1	TAAR1 agonist 54 | TAAR1 ag confirm 71 | Ga16 nonsel ag inactive | TAAR1 desensitize inactive | Ga16 nonsel ant inactive
COc1ccc(CCNC(=O)CN2c3cccc4cccc(c34)S2(=O)=O)cc1	none (no result: OXTR potentiate, V1aR counter, OXTR ag)
CCCOc1ccc(C(=O)NNC(=S)NC(=O)c2ccccc2)cc1	TAAR1 agonist 161, TAAR1 antag 106, V1aR counter 115, OXTR ag 101 | TAAR1 ag confirm 147 | Ga16 nonsel ag 117 | TAAR1 desensitize 106 | Ga16 nonsel ant 95
CC(=NCCc1ccccc1)C1=C(O)C(c2ccccc2)OC1=O (configuration not stated)	TAAR1 agonist 73 | TAAR1 ag confirm 77 | Ga16 nonsel ag inactive | TAAR1 desensitize inactive | Ga16 nonsel ant inactive
O=C(Nc1ccncc1)c1ccc(Cl)c(Cl)c1	TAAR1 agonist 56 | TAAR1 ag confirm 42 | Ga16 nonsel ag 19 | TAAR1 desensitize inactive | Ga16 nonsel ant inactive
CCc1ccc(OCC(=O)NNC(=O)c2cc3ccccc3o2)cc1	TAAR1 agonist 75, TAAR1 antag 71 | TAAR1 ag confirm inactive | Ga16 nonsel ag inactive | TAAR1 desensitize inactive | Ga16 nonsel ant inactive
COC(=O)c1c(-c2ccc(Br)cc2)csc1NC(=O)Cc1ccc(OC)c(OC)c1	none
CN(C)S(=O)(=O)c1cc(NC(=O)COC(=O)CCSc2ccc(Cl)cc2)ccc1Cl	none
O=C(Nc1ccncc1)Nc1cccc(F)c1	TAAR1 agonist 92 (no result: OXTR potentiate, V1aR counter, OXTR ag) | TAAR1 ag confirm 104 | Ga16 nonsel ag 12 | TAAR1 desensitize 84 | Ga16 nonsel ant inactive
Cc1cccc2nc(-c3ccccc3)c(-c3ccc(CN4CCC(c5nc6ccccc6[nH]5)CC4)cc3)nc12	none (no result: OXTR potentiate, V1aR counter, OXTR ag)
CCCOc1ccc(C(=O)NNC(=S)NC(=O)c2cccs2)cc1	TAAR1 agonist 159, TAAR1 antag 106, V1aR counter 85, OXTR ag 79 | TAAR1 ag confirm 154 | Ga16 nonsel ag 124 | TAAR1 desensitize 106 | Ga16 nonsel ant 91
O=C(Nc1cccnc1)Nc1cccc(F)c1	TAAR1 agonist 52 | TAAR1 ag confirm 78 | Ga16 nonsel ag inactive | TAAR1 desensitize 54 | Ga16 nonsel ant inactive
COc1ccc(CC(=O)NC(=S)NNC(=O)COc2c(C)cccc2C)cc1	TAAR1 agonist 94, TAAR1 antag 53 | TAAR1 ag confirm 93 | Ga16 nonsel ag 61 | TAAR1 desensitize 64 | Ga16 nonsel ant 47
O=C(O)c1ccc(COc2ccc(CO)cc2Cl)cc1	none
CCOC(=O)C1CCCN(C(=S)Nc2ccc(C)cc2C)C1 (configuration not stated)	TAAR1 agonist 69, TAAR1 antag 60 | TAAR1 ag confirm inactive | Ga16 nonsel ag inactive | TAAR1 desensitize inactive | Ga16 nonsel ant inactive
O=C(NCN1CCc2ccccc2C1)c1cnccn1	TAAR1 agonist 95, TAAR1 antag 57 | TAAR1 ag confirm 88 | Ga16 nonsel ag inactive | TAAR1 desensitize 65 | Ga16 nonsel ant inactive
COc1ccccc1Nc1nc(N)nc(CN2CCc3ccccc3C2)n1	TAAR1 agonist 43 | TAAR1 ag confirm 54 | Ga16 nonsel ag inactive | TAAR1 desensitize inactive | Ga16 nonsel ant inactive
Fc1ccccc1N1CCN(C(c2cccs2)c2nnnn2CCc2ccccc2)CC1 (configuration not stated)	TAAR1 agonist 77 | TAAR1 ag confirm 83 | Ga16 nonsel ag inactive | TAAR1 desensitize 56 | Ga16 nonsel ant inactive
CCOC(=O)c1ccc(NC(=S)NCCc2ccccc2F)cc1	TAAR1 agonist 70 | TAAR1 ag confirm 89 | Ga16 nonsel ag inactive | TAAR1 desensitize 86 | Ga16 nonsel ant 33
COc1ccc(NC(=O)Nc2nc(C(N)CC(C)C)cs2)cc1 (configuration not stated)	none (no result: OXTR potentiate, V1aR counter, OXTR ag)
